Screening data: PubChem BioAssay, several laboratories
Rows were chosen to be rich in hits. Some 1.5% of all compounds tested hit in one or more screens of this group.
CXCR6 block: CXCR6 receptor inhibitors, primary screen, cell-based, beta-arrestin, luminescence, CHO-K1 PathHunter, 1536-well; C-X-C chemokine receptor type 6 (Homo sapiens), O00574; inhibition, % at 20 µM; actives 0.36% (n = 360,000); AID 602244, 2012; in the data active = inhibition above about 34%, passing the limit was not always enough;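 also: antagonist mode with CXCL16 agonist at 10 nM final; 0% = 10 nM CXCL16 with DMSO and 100% = unstimulated wells without agonist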
CCR6 antag: CCR6 receptor antagonists, primary screen, cell-based, CHO-K1, luminescence, beta-arrestin, uHTS. C-C chemokine receptor type 6 (Homo sapiens), P51684. CHO-K1 CCR6 PathHunter beta-arrestin, CCL20-stimulated. inhibition, % at 20 µM. actives 0.49% (n = 340,000). AID 493098, 2011;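 active = compounds whose inhibition of the agonist-driven luminescence signal at 20 µM reaches about 50%, limit read from the data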;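 also: cells stimulated with CCL20 at 14 nM final; plate controls were DMSO with CCL20 for no effect and DMSO without agonist for full effect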
APJ ag: agonists of human apelin receptor APJ, primary screen, CHO-K1 cells, PathHunter beta-arrestin, luminescence; P35414; 0% DMSO wells, 100% apelin; activation, % at 20 µM; actives 0.11% (n = 330,000); AID 2520, 2010;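 active = activation more than six SD over the plate average, tested at 20 µM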;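 also: 0% = DMSO alone and 100% = apelin-13 at 10 nM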
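Assay system: CHO-K1 APJ beta-arrestin complementation cell line / Compound: single test compound dose, 20 µM final, 1% DMSO / Times: overnight seeding, 90 min compound at 25 °C, 1 h detection / Technique: beta-gal luminescence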
APJ antag: antagonists of human apelin receptor APJ, primary screen, CHO-K1 cells, beta-arrestin complementation, luminescence. inhibition, % at 20 µM. P35414. AID 2521, 2010. actives 0.32% (n = 330,000);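 active = inhibition above about 40% at 20 µM, limit read from the data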;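 also: cells challenged with 10 nM apelin-13 agonist together with compound; plate controls were apelin-13 plus DMSO wells for no effect and DMSO wells lacking apelin-13 for full effect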
NTR1 agonist: agonists of human NTR1, primary screen, imaging, U2OS cells, beta-arrestin-GFP, high content | Neurotensin receptor type 1 (Homo sapiens), P30989 | NTR1-U2OS beta-arrestin-GFP spot imaging, agonist mode | activation, % at 20 µM | actives 0.17% (n = 330,000) | AID 493036, 2011;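 active = activation at or above 40% of the spot to cytoplasm intensity ratio, with at least 20 cells analyzed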;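 also: 0% = DMSO without peptide and 100% = 100 nM NTR1 peptide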
Target sequence (P30989 whole entry, looked up): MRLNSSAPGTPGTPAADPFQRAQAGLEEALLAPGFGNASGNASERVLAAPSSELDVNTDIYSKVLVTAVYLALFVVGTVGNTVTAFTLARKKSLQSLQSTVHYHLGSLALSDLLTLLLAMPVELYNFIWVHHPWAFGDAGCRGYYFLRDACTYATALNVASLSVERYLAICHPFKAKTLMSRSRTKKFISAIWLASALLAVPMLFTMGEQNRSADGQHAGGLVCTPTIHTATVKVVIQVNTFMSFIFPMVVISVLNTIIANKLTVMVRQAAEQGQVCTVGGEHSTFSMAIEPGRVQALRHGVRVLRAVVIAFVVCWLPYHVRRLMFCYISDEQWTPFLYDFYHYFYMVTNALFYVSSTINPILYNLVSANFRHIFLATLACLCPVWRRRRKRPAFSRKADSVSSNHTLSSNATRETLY
m5-HT2A agonist: mouse Htr2a agonists via beta-arrestin recruitment, primary screen, cell-based, luminescence | 5-hydroxytryptamine receptor 2A (Mus musculus), P35363 | CHO-K1 mHTR2A beta-arrestin complementation; percent of 30 µM serotonin response | activation, % at 7.6 µM | actives 0.66% (n = 360,000) | AID 624169, 2012;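 active = activation above a run cutoff, the mean activation of all tested compounds plus 3 SD, cut at about 14% in these data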;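 also: 0% = plate median of compound wells and 100% = 30 µM serotonin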
MOR ag counter: OPRM1 agonists via beta-arrestin recruitment, confirmation, counter-screen for mouse HTR2A agonist project, cell-based, luminescence, single concentration; shares compounds with m5-HT2A agonist; U2OS OPRM1 beta-arrestin PathHunter; DMSO 0%, DAMGO 9.3 µM 100%; activation, % at 9.3 µM; actives 5.3% (n = 2,300); AID 624380, 2012;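 active = mean activation above the mean of DMSO-only wells plus 3 SD, cut at about 0.5% in these data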
HTR2A ag conf: mouse HTR2A agonists, beta-arrestin recruitment, confirmation, cell-based, luminescence, CHO-K1 PathHunter, triplicate | AID 624381, 2012 | actives 19% (n = 2,300) | DMSO 0%, 30 µM serotonin 100% | activation, % at 7.6 µM | shares compounds with m5-HT2A agonist;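 active = mean activation across triplicates above the hit threshold derived in the original primary screen, cut at about 15% in these data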
Numbers without * were called inactive; · = no result given.

SMILES	CXCR6 block	CCR6 antag	APJ ag	APJ antag	NTR1 agonist	m5-HT2A agonist	MOR ag counter	HTR2A ag conf
CCOC(=O)C1(CCCc2ccccc2)CCN(Cc2ccn[nH]2)CC1	5.4	-1.9	-4.3	0.6	-1.1	14.8*	-0.5	-5.4
Cc1ccc(C(=O)NCCNC(=O)c2ccc(C)o2)o1	3.7	-5.4	-2.2	-54.2	0.3	-3.7	·	·
c1ccc(OC2CCCCC2N2CCOCC2)cc1 (centres undefined)	5.5	·	·	·	·	-0.7	·	·
CCCCOC(=O)c1ccc(OC(=O)c2cccnc2)cc1	-2.1	14.8	-7.7	4.7	-1.2	-2.9	·	·
COCCN(Cc1ccccc1)C(=O)c1ccc(C(=O)c2ccccc2)cc1	1.0	9.1	-1.9	4.4	1.5	22.3*	-0.2	-2.0
Cc1occc1C(=O)N1CCN(c2ccc(Cl)c(Cl)c2)CC1	-19.5	-4.8	0.6	-9.0	8.0	35.9*	-0.3	12.6
Cc1n[nH]c(=S)n(/N=C/c2cccs2)c1=O	-15.7	-8.2	1.7	11.1	0.8	14.4*	-0.5	-5.4
CCN(Cc1ccccc1)C(=O)Cn1cc(S(=O)(=O)NC)c(S(=O)(=O)NC)c1	-2.9	6.7	-2.3	15.8	-0.1	16.5*	-0.4	-0.2
COc1cc(OC)cc(-c2c(C#Cc3ccsc3)c3cc(-c4cccc5[nH]cc(C=O)c45)ccc3n2C)c1	-12.9	9.6	-0.4	-12.8	0.6	21.1*	-0.6	-2.0
COc1ccc(S(=O)(=O)N(C)CC(=O)N2CCN(C)CC2)cc1Cl	3.0	-7.7	-1.0	1.4	0.2	1.5	·	·
CCOC(=O)N1CCN(C(c2ccc(F)cc2)c2sc3nc(C)nn3c2O)CC1 (centres undefined)	0.5	0.7	-2.7	10.0	-0.4	32.0*	-0.7	-3.2
O=[N+]([O-])c1cc(/C=N/Nc2nc3ccccc3[nH]2)c(O)cc1O	·	37.7	·	·	·	·	·	·
CC(C)(C)C(=O)C(C(c1ccccc1)N1CCOCC1)N1CCOCC1 (centres undefined)	1.4	16.1	·	·	·	5.2	·	·
CC[C@@H]1C=C(C(=O)O)[C@H](c2ccc(Cl)cc2)N1S(=O)(=O)c1ccc(C)cc1	2.0	-3.7	-3.2	-12.9	1.5	16.6*	-0.6	-0.6
CC1CCN=C(N)S1 (centres undefined)	-5.1	-0.1	-4.3	2.6	1.1	15.5*	-0.4	-0.3
CC(C)NC(=O)C1(C)CSCC(=O)N1Cc1cccc(C(F)(F)F)c1 (centres undefined)	·	·	·	·	·	-2.7	·	·
Cc1cccc(N2CCN(c3ccc(N4C(=O)CCCC4=O)cc3[N+](=O)[O-])CC2C)c1 (centres undefined)	15.6	23.9	-0.9	12.5	0.4	14.8*	-0.6	7.2
CCn1c2ccccc2c2nc3ccccc3nc21	6.0	7.2	-4.9	8.1	7.3	3.7	·	·
CCOc1ccc(CCNC(=O)c2cc(=O)[nH]c3ccc(S(=O)(=O)N(CC)CC)cc23)cc1OCC	-4.1	15.2	-3.6	-8.0	-0.2	16.9*	-0.5	0.4
O=C1C=C(O)c2c(O)cccc2C1=O	·	·	-4.2	-80.8	2.4	·	·	·
COc1cccc(CN2CCN(C(=O)c3ccco3)CC2)c1	-4.6	-9.9	-3.7	6.1	0.4	37.3*	-0.5	108.8*
CCOc1ccc(S(=O)(=O)NCCC(=O)NCC2(N3CCCCC3)CCCCC2)cc1	7.8	1.2	0.7	-15.8	-0.1	-0.1	·	·
O=C(NCc1cccs1)C1CCCN1C(=O)Nc1cccc(F)c1 (centres undefined)	-2.1	6.5	-4.6	1.3	0.0	16.6*	-0.6	-4.5
CC(=O)NC(Cc1ccccc1F)C(=O)NC1CCN(C(=O)Nc2ccc(C)cc2)CC1 (centres undefined)	-1.1	-11.2	-0.2	-6.7	0.1	-8.9	·	·
Fc1ccc(F)c(CN2CCN(c3ncccn3)CC2)c1	9.4	0.5	7.0	0.2	0.7	43.8*	-0.8	100.6*
SMILES	CXCR6 block	CCR6 antag	APJ ag	APJ antag	NTR1 agonist	m5-HT2A agonist	MOR ag counter	HTR2A ag conf
COc1ccc(C(=O)/C=C/C(=O)N(Cc2ccccc2)C(C(=O)NC2CCCCC2)c2ccncc2)c(O)c1 (centres undefined)	13.2	3.6	-5.5	9.1	5.2	-4.4	·	·
Cc1ccnc(Nc2nc(-c3ccc(O)cc3O)cs2)c1	0.8	-10.3	4.0	-19.9	17.5	1.5	·	·
Cc1[nH]c2ccccc2c1NC(=O)CN1CCN(C(=O)c2ccco2)CC1	-11.9	3.0	-0.7	-14.6	0.0	22.2*	-0.6	81.5*
Cc1cccc(C)c1NC(=O)C(C)Sc1n[nH]c(-c2ccncc2)n1 (centres undefined)	1.9	2.6	1.4	4.2	1.2	-3.7	·	·
Cc1ccc(S(=O)(=O)N2[C@@H](c3ccccc3F)C(C(=O)O)=CC[C@H]2c2ccc3c(c2)OCO3)cc1	13.2	2.0	-4.6	-53.8	1.5	0.6	·	·
CC(C)[C@H](NC(=O)c1ccc(C(C)(C)C)cc1)C(=O)N1CCN(Cc2ccc3c(c2)OCO3)CC1	5.6	20.3	-3.1	12.3	2.1	33.6*	-0.5	70.2*
CCOc1ccc(NC(=S)N2c3ccccc3CC2C)cc1 (centres undefined)	-17.4	-6.5	-0.1	-9.9	-0.9	15.9*	-0.5	-0.6
CCNC(=S)N1CCN(c2ccccn2)CC1	2.9	6.1	0.3	9.6	0.6	-0.7	·	·
COc1ccc(NC(=S)N(CCc2c(C)[nH]c3ccc(C)cc23)Cc2ccco2)cc1	4.2	13.2	-4.5	2.7	3.7	23.3*	-0.4	-3.3
CCCC(=O)N1c2ccccc2C(=C2SC(C(=O)OC)=C(C(=O)OC)S2)C(=S)C1(C)C	23.4	·	-5.5	10.2	6.8	1.4	·	·
N#C/C(=C\c1ccc(N2CCOCC2)o1)C(=O)NCCc1ccccc1	7.2	7.1	-2.5	16.6	-1.8	-1.5	·	·
CN1C(=O)CC(Sc2ncccc2C(=O)O)C1=O (centres undefined)	0.7	13.2	-6.6	12.1	1.3	15.0*	-0.5	1.5
